In general, EC50 refers to the concentration at which the effect is half-maximal.

The source made the active and inactive calls. The rule behind the calls is not given here.

One compound from ChEMBL document CHEMBL4354867, “Validation and Characterization of Five Distinct Novel Inhibitors of Human Cytomegalovirus” (J Med Chem, 2020) can be followed below.

Common to all, as to type: functional, organism-based
Test [1] deals with Human betaherpesvirus 5. As to the kind of experiment: Antiviral activity against GCV-resistant HCMV Towne infected in human HFF cells assessed as reduction in plaque formation treated with compound following viral infection and incubated for 8 to 10 days by crystal violet staining based assay. As to conditions: Human betaherpesvirus 5, strain Towne.
The subject of the next test is Human alphaherpesvirus 1. The test is described as follows: Antiviral activity against HSV 1 infected in African green monkey Vero cells assessed as reduction in plaque formation incubated for 36 hrs by crystal violet staining based assay. The note with it: vero. An outline of the steps: (§1)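 Plaque reduction in Vero cells: virus adsorbed 60 min, then compound added in a carboxymethylcellulose overlay. Plaques counted after 36 h by crystal violet staining.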

A further test relates to Human alphaherpesvirus 2. The test is described as follows: Antiviral activity against HSV 2 infected in African green monkey Vero cells assessed as reduction in plaque formation incubated for 36 hrs by crystal violet staining based assay. As to conditions: vero. An outline of the steps:
as §1

The test system of test [2] is Human betaherpesvirus 5. The test is described as follows: Antiviral activity against GCV-resistant HCMV Towne infected in human HFF cells assessed as reduction in plaque formation at 0.1 to 10 uM treated with compound for 24 hrs followed by viral infection at MOI of […] and measured after 10 days by crystal violet staining based assay. The note with it: strain Towne. The method in brief:
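Overlay of DMEM with 0.5% carboxymethylcellulose and 4% FBS, 37 °C. After 10 days plaques stained with crystal violet and counted. Data are mean ± SD of triplicates from a representative experiment.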

In test [3] the test system is Human betaherpesvirus 5. As to the kind of experiment: Inhibition of viral protein expression in HCMV Towne infected in human HFF cells assessed as reduction in pp65 expression at 3 uM treated with compound for 24 hrs followed by viral infection at MOI of 1 PFU/cell measured at 72 hrs post infection by Western blot analysis. As to conditions: strain Towne. An outline of the steps: (§2)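 HFFs pretreated with compound, then infected with HCMV Towne at MOI 1, 0.1 or 0.01. Viral proteins in cell lysates detected at 72 hpi by SDS-PAGE (8–10%), PVDF transfer and chemiluminescent immunoblot. Images from a representative experiment.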

In test [4] the test system is Human betaherpesvirus 5. As to the kind of experiment: Inhibition of viral protein expression in HCMV Towne infected in human HFF cells assessed as reduction in UL84 expression at 3 uM treated with compound for 24 hrs followed by viral infection at MOI of 1 PFU/cell measured at 72 hrs post infection by Western blot analysis. The note with it: strain Towne. An outline of the steps: as §2
(A western blot detects proteins with antibodies after separation by electrophoresis.)

Test [5] concerns Human betaherpesvirus 5. The test is described as follows: Inhibition of viral protein expression in HCMV Towne infected in human HFF cells assessed as reduction in IE1 expression at 3 uM treated with compound following viral infection at MOI of 1 PFU/cell measured at 72 hrs post infection by Western blot analysis. As to conditions: strain Towne. An outline of the steps:
(§3)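 HFFs infected with HCMV Towne (MOI 1), then treated with compound. Lysates taken at 72 hpi, equal protein loaded on 8–10% Tris-glycine SDS-PAGE and transferred to PVDF. Primary antibodies overnight at 4 °C, HRP secondary, chemiluminescent detection; β-actin as loading control.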

Test [6] concerns Human betaherpesvirus 5. The test is described as follows: Inhibition of viral protein expression in HCMV Towne infected in human HFF cells assessed as reduction in UL84 expression at 3 uM treated with compound following viral infection at MOI of 1 PFU/cell measured at 72 hrs post infection by Western blot analysis. As to conditions: strain Towne. An outline of the steps: as §3

Test [7] relates to Human betaherpesvirus 5. As to the kind of experiment: Inhibition of viral protein expression in HCMV Towne infected in human HFF cells assessed as reduction in IE2 expression at 3 uM treated with compound for 24 hrs followed by viral infection at MOI of 0.01 PFU/cell measured at 72 hrs post infection by Western blot analysis. The note with it: strain Towne. An outline of the steps:
as §2

For test [8], the system named is Human betaherpesvirus 5. As to the kind of experiment: Inhibition of viral protein expression in HCMV Towne infected in human HFF cells assessed as reduction in UL84 expression at 3 uM treated with compound for 24 hrs followed by viral infection at MOI of 0.01 PFU/cell measured at 72 hrs post infection by Western blot analysis. The note with it: strain Towne. The method in brief:
as §2

Test [9] has as its system Human betaherpesvirus 5. As to the kind of experiment: Antiviral activity against HCMV TB40 infected in human HFF cells assessed as reduction in plaque formation at 1 to 10 uM treated with compound following viral infection at MOI of 100 PFU/ml and measured after 10 days by crystal violet staining based assay.

`COc1ccc(Cl)cc1C(=O)Nc1ccc(NC(=O)c2ccco2)cc1`: the EC50 in the test on Human betaherpesvirus 5 [1] is 250 nM; with Human alphaherpesvirus 1 it was “Not Active”; in the test with Human alphaherpesvirus 2, “Not Active”. Besides, the outcome in the test with Human betaherpesvirus 5 [2] and in the test on Human betaherpesvirus 5 [9] was Active. Also, the inhibition result with Human betaherpesvirus 5 [3], in the test with Human betaherpesvirus 5 [4], in the test with Human betaherpesvirus 5 [5] and in the test with Human betaherpesvirus 5 [6] was “inactive” throughout. Moreover, the inhibition entry in the test on Human betaherpesvirus 5 [7] and in the test with Human betaherpesvirus 5 [8] was “Active” throughout.
